Active and inactive are the calls of the source. The rule behind the calls is not given here.
Key:
[1] = Half life in human liver microsomes; assay type: ADME, Microsome
[2] = Half life in nude mouse liver microsomes; assay type: ADME, Microsome
A-375 = experiment: Growth inhibition of human A375 cells after 4 days by MTT assay; assay type: functional, cell-based; conditions: A-375, 96 h
[3] = molecular target: Aurora kinase B (Homo sapiens) (UniProt Q96GD4); experiment: Inhibition of AURKB at 1 uM
[4] = molecular target: Serine/threonine-protein kinase B-raf (Homo sapiens, UniProt P15056); experiment: Inhibition of BRAF at 1 uM
[5] = molecular target: Cyclin-dependent kinase 1/cyclin B (Homo sapiens) (UniProt P06493+P14635+Q8WWL7+O95067); experiment: Inhibition of CDK1/cyclin B at 1 uM; assay type: protein-complex assay
[6] = molecular target: Cyclin-dependent kinase 2/cyclin A (Homo sapiens) (UniProt P24941+P20248+P78396); experiment: Inhibition of CDK2/cyclin A at 1 uM; assay type: protein-complex assay
[7] = molecular target: Ephrin type-A receptor 1 (Homo sapiens) (UniProt P21709); experiment: Inhibition of EPHA1 at 1 uM
[8] = molecular target: Fibroblast growth factor receptor 1 (Homo sapiens) (UniProt P11362); experiment: Inhibition of FGFR1 at 1 uM
[9] = molecular target: Vascular endothelial growth factor receptor 1 (Homo sapiens) (UniProt P17948); experiment: Inhibition of FLT1 at 1 uM
[10] = molecular target: Receptor-type tyrosine-protein kinase FLT3 (Homo sapiens) (UniProt P36888); experiment: Inhibition of FLT3 at 1 uM
[11] = molecular target: Vascular endothelial growth factor receptor 3 (Homo sapiens) (UniProt P35916); experiment: Inhibition of FLT4 at 1 uM
[12] = molecular target: Glycogen synthase kinase-3 alpha (Homo sapiens) (UniProt P49840); experiment: Inhibition of GSK3A at 1 uM
[13] = molecular target: Glycogen synthase kinase-3 beta (Homo sapiens) (UniProt P49841); experiment: Inhibition of GSK3B at 1 uM
[14] = molecular target: Insulin-like growth factor 1 receptor (Homo sapiens) (UniProt P08069); experiment: Inhibition of IGF1R at 1 uM
[15] = molecular target: Vascular endothelial growth factor receptor 2 (Homo sapiens) (UniProt P35968); experiment: Inhibition of KDR at 1 uM
[16] = molecular target: Mast/stem cell growth factor receptor Kit (Homo sapiens) (UniProt P10721); experiment: Inhibition of KIT at 1 uM
[17] = molecular target: T1, Tyrosine-protein kinase Lck (Homo sapiens, UniProt P06239); experiment: Inhibition of LCK at 1 uM
[18] = molecular target: Mitogen-activated protein kinase 1 (Homo sapiens) (UniProt P28482); experiment: Inhibition of MAPK1 at 1 uM
[19] = molecular target: MAP kinase-activated protein kinase 2 (Homo sapiens) (UniProt P49137); experiment: Inhibition of MAPKAPK2 at 1 uM
[20] = molecular target: Hepatocyte growth factor receptor (Homo sapiens) (UniProt P08581); experiment: Inhibition of MET at 1 uM
[21] = molecular target: Serine/threonine-protein kinase Nek2 (Homo sapiens) (UniProt P51955); experiment: Inhibition of NEK2 at 1 uM
[22] = molecular target: High affinity nerve growth factor receptor (Homo sapiens) (UniProt P04629); experiment: Inhibition of NTRK1 at 1 uM
[23] = molecular target: Platelet-derived growth factor receptor beta (Homo sapiens) (UniProt P09619); experiment: Inhibition of PDGFRB at 1 uM
[24] = molecular target: Protein kinase C beta type (Homo sapiens) (UniProt P05771); experiment: Inhibition of PRKCB1 at 1 uM
[25] = molecular target: Protein kinase C beta type (Homo sapiens) (UniProt P05771); experiment: Inhibition of PRKCB2 at 1 uM
[26] = molecular target: Protein kinase C gamma type (Homo sapiens) (UniProt P05129); experiment: Inhibition of PRKCG at 1 uM
[27] = molecular target: T2, Proto-oncogene tyrosine-protein kinase receptor Ret (Homo sapiens, UniProt P07949); experiment: Inhibition of RET at 1 uM
[28] = Inhibition of RPS6K at 1 uM
[29] = molecular target: Ribosomal protein S6 kinase beta-1 (Homo sapiens) (UniProt P23443); experiment: Inhibition of RPS6B1 at 1 uM
[30] = molecular target: Serine/threonine-protein kinase Sgk1 (Homo sapiens) (UniProt O00141); experiment: Inhibition of SGK at 1 uM
[31] = molecular target: Tyrosine-protein kinase ABL1 (Homo sapiens, UniProt P00519); experiment: Inhibition of ABL1
Ephrin type-A receptor 1 = Ephrin type-A receptor 1 (Homo sapiens, UniProt P21709); experiment: Inhibition of EPHA1
[32] = molecular target: T1, Tyrosine-protein kinase Lck; experiment: Inhibition of LCK
[33] = molecular target: T2, Proto-oncogene tyrosine-protein kinase receptor Ret; experiment: Inhibition of RET
[34] = molecular target: Tyrosine-protein kinase Yes (Homo sapiens, UniProt P07947); experiment: Inhibition of YES1
[35] = tested on: Serine/threonine-protein kinase B-raf (Homo sapiens), P15056 [V600E]; experiment: Inhibition of BRAF V600E mutant in human A375 cells assessed as reduction of ERK phosphorylation; assay type: cell-based; conditions: A-375
[36] = Half life in nude mouse; assay type: ADME, organism-based; conditions: in vivo
[37] = AUC (infinity) in nude mouse at 10 mg/kg, po; assay type: ADME, organism-based; parameters: time infinity, dose 10 mg/kg, route oral; conditions: plasma
[38] = Oral bioavailability in nude mouse at 10 mg/kg; assay type: ADME, organism-based; conditions: in vivo, read-out: Activity
[39] = Clearance in nude mouse; assay type: ADME, organism-based; conditions: in vivo
[40] = Drug level in tumor tissue of human A375 cells xenografted nude mouse at 25 mg/kg, po after 24 hrs; assay type: ADME, organism-based, Neoplasm, A-375; parameters: dose 25 mg/kg, route oral; conditions: read-out: Drug uptake
[41] = Drug level in plasma of human A375 cells xenografted nude mouse at 25 mg/kg, po after 24 hrs; assay type: ADME, organism-based, A-375; parameters: dose 25 mg/kg, route oral; conditions: read-out: Drug uptake
Mus musculus = experiment: Inhibition of BRAF-mediated ERK phosphorylation in human A375 cells xenografted nude mouse at 10 mg/kg, po QD; assay type: functional, organism-based; parameters: dose 10 mg/kg; conditions: A-375
How it was run: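 Nude mice bearing A375 xenografts received an oral 10 mg/kg dose once daily. Tumours were taken from treated and untreated animals 6 h after the first dose, and ERK phosphorylation in tumour tissue was measured.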

COLO 205 = experiment: Antitumor activity against human COLO205 cells xenografted in nude mouse assessed as tumor growth inhibition at 7.5 mg/kg, po; assay type: functional, organism-based; parameters: dose 7.5 mg/kg
[42] = molecular target: Epidermal growth factor receptor (Homo sapiens, UniProt P00533)
[43] = molecular target: Mitogen-activated protein kinase 14 (Homo sapiens, UniProt Q16539); conditions: 1 uM
[44] = molecular target: RAF proto-oncogene serine/threonine-protein kinase (Homo sapiens, UniProt P04049); conditions: 1 uM
[45] = molecular target: Proto-oncogene tyrosine-protein kinase Src (Homo sapiens) (UniProt P12931); conditions: 1 uM
[46] = molecular target: 3-phosphoinositide-dependent protein kinase 1 (Homo sapiens) (UniProt O15530); experiment: Inhibition of PDK1 at 1 uM
[47] = molecular target: Protein kinase C alpha (Homo sapiens) (UniProt P17252); experiment: Inhibition of PRKCA at 1 uM

half-life [1]: > 0.5 h | half-life [2]: > 0.5 h | IC50 (A-375): 24 nM | inhibition [3]: 0% | inhibition [4]: 100% | inhibition [5]: 0% | inhibition [6]: 4% | inhibition [7]: 84% | inhibition [8]: 63% | inhibition [9]: 14% | inhibition [10]: 23% | inhibition [11]: 17% | inhibition [12]: 34% | inhibition [13]: 35% | inhibition [14]: 5% | inhibition [15]: 39% | inhibition [16]: 9% | inhibition [17]: 73% | inhibition [18]: 6% | inhibition [19]: -1% | inhibition [20]: 66% | inhibition [21]: 6% | inhibition [22]: 25% | inhibition [23]: 9% | inhibition [24]: 39% | inhibition [25]: 51% | inhibition [26]: 15% | inhibition [27]: 84% | inhibition [28]: 14% | inhibition [29]: 5% | inhibition [30]: 8% | IC50 [31]: 286 nM | IC50 (Ephrin type-A receptor 1): 95.3 nM | IC50 [32]: 505 nM | IC50 [33]: 160 nM | IC50 [34]: 246 nM | inhibition [35]: Active | half-life [36]: 3.5 h | AUC(0-inf) [37]: 4000 ng·h/mL | bioavailability [38]: 54% | clearance [39]: 23 mL/min/kg | concentration at 24 h [40]: 6.1 µM | concentration at 24 h [41]: 0.06 µM | IC50 [42]: 173 nM | inhibition [43]: 81% | inhibition [44]: 88% | inhibition [45]: 77% | inhibition [46]: 3% | inhibition [47]: 9%
Structure (SMILES): CN1C[C@@H]2C[C@H]1CN2c1cc(F)c(-c2ccnc3c(-c4cccc5[nH]ncc45)c(-c4ccncc4)nn23)c(F)c1
inhibition (Mus musculus): Active | TGI (COLO 205): Active

From ChEMBL document CHEMBL1275379, “Indazolylpyrazolopyrimidine as highly potent B-Raf inhibitors with in vivo activity” (J Med Chem, 2010)
